These results are taken from ChEMBL document CHEMBL1125672, “2-acetylpyridine thiosemicarbazones. 13. Derivatives with antifilarial activity” (1991).

Common to all, as to assay type: functional
For assay [1], the system named is Onchocerca gutturosa. Briefly: Mean motility score for treated Onchocerca gutturosa involving LLCMK2 feeder cells at a concentration of 1.94*10e-7M at 96 h. In outline:
(§1)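 One male O. gutturosa per well over LLCMK2 feeder cells in MEM with 10% heat-inactivated FCS, antibiotics and bicarbonate, 5% CO2; compound introduced in DMSO (≤0.016%, equal DMSO in controls). Motility scored 0 (immotile) to 10 (maximal control activity) every 30 min to 4.5 h, then at 1, 2, 3, 4 and 7 days.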

Assay [2] deals with Onchocerca gutturosa. Briefly: Mean motility score for treated Onchocerca gutturosa involving LLCMK2 feeder cells at a concentration of 3.05*10e-9 M at 2.5 h. In outline: (§2)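 Single male O. gutturosa worms (obtained following abattoir slaughter) per well in Eagle's MEM with 10% heat-inactivated fetal calf serum, penicillin, streptomycin, amphotericin B and bicarbonate, over LLCMK2 feeder cells, 5% CO2 in air. Drug dissolved in DMSO; controls received matched DMSO ≤0.016%. Motility scored 0 (immotile) to 10 (maximum control activity) every 30 min to 4.5 h, then days 1, 2, 3, 4, 7.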

Assay [3] has as its system Acanthocheilonema viteae. Briefly: anti-filarial Activity was measured against Acanthocheilonema viteae in jirds at 50 mg/kg/day(5 days) dose. In outline:
(§3)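 Jirds with established B. pahangi or A. viteae infections were given drug once daily for 5 days by subcutaneous injection, at the maximum tolerated dose and, where supply allowed, graded lower doses. Tolerance was first checked in noninfected jirds with a single 200 mg/kg oral or subcutaneous dose, watching 72 h for excessive weight loss or death. Macrofilarial suppression was the read-out.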

The subject of assay [4] is Acanthocheilonema viteae. Briefly: anti-filarial Activity was measured against Acanthocheilonema viteae in jirds at 100 mg/kg/day(5 days) dose. Put shortly:
as §3

For assay [5], the system named is Onchocerca gutturosa. The experiment in a line: Mean motility score for treated Onchocerca gutturosa involving LLCMK2 feeder cells at a concentration of 1.94*10e-7M at 2 h. Put shortly:
as §1

Assay [6] has as its system Onchocerca gutturosa. Briefly: Mean motility score for treated Onchocerca gutturosa involving LLCMK2 feeder cells at a concentration of 1.21*10e-8M at 168 h. Put shortly:
as §1

Assay [7] deals with Onchocerca gutturosa. Briefly: Mean motility score for treated Onchocerca gutturosa involving LLCMK2 feeder cells at a concentration of 1.94*10e-7M at 1.5 h. In outline: as §1
The test system of assay [8] is Onchocerca gutturosa. Briefly: Mean motility score for treated Onchocerca gutturosa involving LLCMK2 feeder cells at a concentration of 1.94*10e-7M at 24 h. In outline:
as §1

In assay [9] the test system is Onchocerca gutturosa. The experiment in a line: Mean motility score for treated Onchocerca gutturosa involving LLCMK2 feeder cells at a concentration of 1.94*10e-7M at 48 h. In outline: as §1
Assay [10] has as its system Brugia pahangi. Briefly: anti-filarial Activity was measured against Brugia pahangi in jirds at 50 mg/kg/day(5 days) dose. In outline:
as §3

Assay [11] has as its system Onchocerca gutturosa. The experiment in a line: Mean motility score for treated Onchocerca gutturosa involving LLCMK2 feeder cells at a concentration of 3.05*10e-9 M at 1.5 h. In outline:
as §1

The subject of assay [12] is Onchocerca gutturosa. The experiment in a line: Colorimetric quantification of male Onchocerca gutturosa viability, expressed as % inhibition of formazan formation at 1.21*10e-8M conc. by using tetrazolium Dye MTT assay. In outline: (§4)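 Single intact male O. gutturosa, cultured with LLCMK2 feeder cells in MEM + 10% heat-inactivated FCS (5% CO2), drug added from DMSO (≤0.016% DMSO in controls). MTT read after 168 h: worm in 0.5 mg/mL MTT, 30 min at 36.5 °C, formazan solubilized in DMSO 1 h at room temperature, absorbance 490 nm vs DMSO blank.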

For assay [13], the system named is Onchocerca gutturosa. Briefly: Mean motility score for treated Onchocerca gutturosa involving LLCMK2 feeder cells at a concentration of 1.95*10e-8 M at 0.5 h. Put shortly: as §1
The subject of assay [14] is Onchocerca gutturosa. The experiment in a line: Mean motility score for treated Onchocerca gutturosa involving LLCMK2 feeder cells at a concentration of 1.95*10e-8 M at 3.5 h. To be noted: in the assay text read “1.95*10e-7 M” for “1.95*10e-8 M”. In outline:
as §1

Assay [15] relates to Onchocerca gutturosa. The experiment in a line: Mean motility score for treated Onchocerca gutturosa involving LLCMK2 feeder cells at a concentration of 4.88*10e-8M at 4.5 h. In outline: as §2
In assay [16] the test system is Onchocerca gutturosa. The experiment in a line: Mean motility score for treated Onchocerca gutturosa involving LLCMK2 feeder cells at a concentration of 3.05*10e-8 M at 0.5 h. Put shortly: as §1
Assay [17] has as its system Onchocerca gutturosa. Briefly: Mean motility score for treated Onchocerca gutturosa involving LLCMK2 feeder cells at a concentration of 3.1*10e-6 M at 3 h. In outline: as §2
The test system of assay [18] is Onchocerca gutturosa. The experiment in a line: Mean motility score for treated Onchocerca gutturosa involving LLCMK2 feeder cells at a concentration of 1.95*10e-8 M at 2.5 h. In outline: as §1
Assay [19] concerns Onchocerca gutturosa. The experiment in a line: Mean motility score for treated Onchocerca gutturosa involving LLCMK2 feeder cells at a concentration of 3.1*10e-6 M at 48 h. Put shortly: as §2
In assay [20] the test system is Onchocerca gutturosa. Briefly: Mean motility score for treated Onchocerca gutturosa involving LLCMK2 feeder cells at a concentration of 1.95*10e-8 M at 2 h. In outline:
as §1

Assay [21] concerns Onchocerca gutturosa. Briefly: Mean motility score for treated Onchocerca gutturosa involving LLCMK2 feeder cells at a concentration of 3.1*10e-6 M at 96 h. Put shortly:
as §2

The test system of assay [22] is Onchocerca gutturosa. Briefly: Mean motility score for treated Onchocerca gutturosa involving LLCMK2 feeder cells at a concentration of 1.95*10e-8 M at 1.5 h. Put shortly:
as §1

The test system of assay [23] is Onchocerca gutturosa. Briefly: Colorimetric quantification of male Onchocerca gutturosa viability, expressed as % inhibition of formazan formation at 3.05*10e-9 M conc. by using tetrazolium Dye MTT assay. Put shortly:
as §4
Background: Tetrazolium assays rely on reduction of a dye to a coloured formazan, in cell work by metabolically active cells.

Assay [24] relates to Onchocerca gutturosa. The experiment in a line: Mean motility score for treated Onchocerca gutturosa involving LLCMK2 feeder cells at a concentration of 4.88*10e-8M at 96 h. Put shortly:
as §2

In assay [25] the test system is Onchocerca gutturosa. Briefly: Mean motility score for treated Onchocerca gutturosa involving LLCMK2 feeder cells at a concentration of 4.88*10e-8M at 4 h. Put shortly: as §2
In assay [26] the test system is Onchocerca gutturosa. Briefly: Mean motility score for treated Onchocerca gutturosa involving LLCMK2 feeder cells at a concentration of 4.88*10e-8M at 72 h. In outline:
as §2

Assay [27] relates to Onchocerca gutturosa. Briefly: Mean motility score for treated Onchocerca gutturosa involving LLCMK2 feeder cells at a concentration of 4.88*10e-8M at 3 h. In outline: as §2
The subject of assay [28] is Onchocerca gutturosa. Briefly: Mean motility score for treated Onchocerca gutturosa involving LLCMK2 feeder cells at a concentration of 3.1*10e-6 M at 2.5 h. In outline: as §2
Assay [29] deals with Onchocerca gutturosa. The experiment in a line: Mean motility score for treated Onchocerca gutturosa involving LLCMK2 feeder cells at a concentration of 3.1*10e-6 M at 0.5 h. Put shortly: as §2
For assay [30], the system named is Onchocerca gutturosa. The experiment in a line: Mean motility score for treated Onchocerca gutturosa involving LLCMK2 feeder cells at a concentration of 1.95*10e-8 M at 24 h. Put shortly:
as §1

The test system of assay [31] is Onchocerca gutturosa. Briefly: Mean motility score for treated Onchocerca gutturosa involving LLCMK2 feeder cells at a concentration of 3.1*10e-6 M at 3.5 h. Put shortly: as §2
Assay [32] concerns Onchocerca gutturosa. The experiment in a line: Mean motility score for treated Onchocerca gutturosa involving LLCMK2 feeder cells at a concentration of 1.95*10e-8 M at 168 h. Put shortly:
as §1

The test system of assay [33] is Onchocerca gutturosa. Briefly: Mean motility score for treated Onchocerca gutturosa involving LLCMK2 feeder cells at a concentration of 1.95*10e-8 M at 4.5 h. In outline: as §1
Assay [34] deals with Onchocerca gutturosa. The experiment in a line: Colorimetric quantification of male Onchocerca gutturosa viability, expressed as % inhibition of formazan formation at 1.95*10e-7 M conc. by using tetrazolium Dye MTT assay. Put shortly:
as §4

The subject of assay [35] is Onchocerca gutturosa. Briefly: Mean motility score for treated Onchocerca gutturosa involving LLCMK2 feeder cells at a concentration of 4.88*10e-8M at 2 h. Put shortly: as §2

Usually Inhibition stands for how much of the control response was suppressed. Read a low Inhibition as a weak effect. Regarding `C/C(=N\NC(S)=Nc1ccccc1N)c1ccccn1`, the Motility worked out at 1.8 in assay [1]; 7.5 in [2]; 9 in assay [5]; 1 in assay [6]; 8 in [7]; 8 in assay [8]. For the same molecule, the figures for the Motility in [9] and in assay [11] were 4 and 8.3, respectively. For the same molecule, the Suppression in assay [3], in [4] and in [10] was 100% in each case. Further, the Inhibition in assay [12] is given as 27.9%.

On to `C/C(=N\NC(=S)N1CCCCCC1)c1ccccn1`, for which the Motility in [13] turned out to be 8.8; in [14] it was 10; in assay [15], 9.8; in assay [16], 9.8; in assay [17], 9.3; in assay [18] it was 9.3. Moreover, the Motility in assay [19] stood at 2.8; in assay [20], 9.3; in assay [21], 0; in assay [22], 9.5; in [24], 1.5; in assay [25], 8.8. Further, the Motility in [26] stood at 3.5; in [27], 9; in [28] it was 8.5; in assay [29], 9.5; in assay [30], 8; in assay [31], 9. The Motility worked out at 0 in assay [32], 9.5 in assay [33] and 8.8 in assay [35]. The values for the Inhibition in assay [23] and in [34] were 19.5% and 70.4%, respectively.
